Rows were chosen to be rich in hits. Some 1.3% of all compounds tested hit in one or more screens of this group.
NSD2 inh – inhibitors of human histone methyltransferase NSD2 | NSD2 peptide methylation, AlphaScreen, 120 min | inhibition, % at 12.5 µM | 310,000 tested, 0.54% active | AID 743445; in the data active = inhibition above about 50%
Casp6 inh – blocks human caspase-6 cleavage activity. P55212. purified caspase-6, Z-VEID-R110 cleavage fluorescence. inhibition, % at 12.5 µM. 350,000 tested, 0.53% active. AID 686996;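 active = mean inhibition across replicates at least about 35%, with every replicate also reaching that limit, limit read from the data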;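 also: 0% = median of neutral control wells and 100% = no fluorescence left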
Target sequence (P55212 24-179 limits assumed): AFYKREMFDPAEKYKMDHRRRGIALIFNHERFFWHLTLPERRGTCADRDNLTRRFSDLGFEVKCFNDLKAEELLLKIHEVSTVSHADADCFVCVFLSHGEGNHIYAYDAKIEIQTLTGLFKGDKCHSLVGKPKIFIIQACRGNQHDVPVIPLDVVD
Target sequence (P55212 194-293 limits assumed): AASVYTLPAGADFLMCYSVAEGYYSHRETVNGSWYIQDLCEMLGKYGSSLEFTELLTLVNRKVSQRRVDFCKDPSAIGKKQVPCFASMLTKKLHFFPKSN
UCH37 DUB inh – human UCH37 deubiquitinating enzyme inhibition. Q9Y5K5. purified proteasome/UCH37, Ub-AMC cleavage fluorescence. inhibition, % (test concentration not listed). 330,000 tested, 0.33% active;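 active = mean inhibition over replicate wells above about 20%, limit read from the data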;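 also: 0% = compound-free wells with enzyme and 100% = wells lacking proteasome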
Target sequence (Q9Y5K5 whole entry, looked up): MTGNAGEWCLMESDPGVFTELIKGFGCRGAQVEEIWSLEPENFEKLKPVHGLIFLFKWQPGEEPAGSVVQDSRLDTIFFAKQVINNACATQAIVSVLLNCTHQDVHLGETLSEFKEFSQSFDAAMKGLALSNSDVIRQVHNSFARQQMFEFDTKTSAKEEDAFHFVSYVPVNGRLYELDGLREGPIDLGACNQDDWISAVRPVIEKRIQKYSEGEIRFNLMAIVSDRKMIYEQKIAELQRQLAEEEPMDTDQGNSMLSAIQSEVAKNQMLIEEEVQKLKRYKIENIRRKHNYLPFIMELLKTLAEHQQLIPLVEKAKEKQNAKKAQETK
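system = Proteasome-associated human UCH37 deubiquitinase | amount = 0.15 nM proteasome as dispensed | medium = pH 7.4 Tris-HCl (50 mM) with ovalbumin, ATP-MgCl2, DTT | incubation = 30 min preincubation with enzyme, 25 min cleavage at room temperature | detection = AMC fluorescence 355/460 nm | read-out basis = percent inhibition | controls = no-proteasome and no-compound wells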
TDP2 inh – blocks human TDP2 phosphodiesterase activity; O95551; recombinant TDP2, T5PNP hydrolysis, p-nitrophenol absorbance 415 nm; inhibition, % at 12.8 µM; 370,000 tested, 0.34% active;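 active = inhibition above the mean of all tested compounds plus 3 SD, set per campaign, cut at about 25% in these data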;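 also: 0% = DMSO with enzyme and 100% = buffer with substrate but no TDP2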
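test system = human TDP2 enzyme | input = TDP2 enzyme at 120 nM final | medium = 50 mM Tris-HCl pH 7.5 with Mg2+, KCl, DTT, BSA | also added = T5PNP substrate, 5 mM | times = 2 h at 37 °C | technique = epi absorbance | benchmarks = high control without enzyme, low control DMSO plus TDP2 | replication = each compound tested once, singlicate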
LEDGF integ inh – blocks HIV-1 LEDGF/p75-dependent DNA integration; inhibition, % at 3.7 µM; TR-FRET IN-LEDGF/p75 DNA integration, Eu/Cy5; 370,000 tested, 0.64% active;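 active = inhibition above the screen-wide mean plus 3 SD, cut at about 13% in these data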;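 also: signal is the Cy5 over europium emission ratio at 671 and 618 nm; 0% = plate median of compound wells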
Alpha artifact – counter-screen for NSD2 inhibitors: AlphaScreen artifacts; shares compounds with NSD2 inh; AlphaScreen artifact counterscreen, preloaded methylated H4 peptide; AC35, µM (titrated, usually from 10 µM), for the others: at the highest dose activity change, negative = signal loss; 1,500 tested, 9.4% active; AID 1053174; call rule not given here
Starred values were filed as active, the others as inactive.

How did CCN1/C(=C/c2ccc3cc(C)cc(C)c3[n+]2CC)Sc2cc(C)ccc21 do in these assays?
NSD2 inh: 113*; Casp6 inh: -37; UCH37 DUB inh: 9; TDP2 inh: -3; LEDGF integ inh: 0; Alpha artifact: 9.7µM*

How did CC1(C)N=C(C=NO)C=[N+]1[O-] do in these assays?
UCH37 DUB inh: 5

Results for Cc1cc(=O)n2[nH]c(-c3ccco3)nc2n1 ?
NSD2 inh: 68*; UCH37 DUB inh: 1; TDP2 inh: 1; LEDGF integ inh: 0; Alpha artifact: -6%

Results for Cc1ccc2cccc(NC3OC(=O)c4ccccc43)c2n1 (configuration not stated) ?
NSD2 inh: 87*; UCH37 DUB inh: 7; TDP2 inh: 5; LEDGF integ inh: 0; Alpha artifact: -5%

How did Cc1nc(C)c(C(=O)Nc2ncc([N+](=O)[O-])s2)o1 do in these assays?
NSD2 inh: 50*; Casp6 inh: 33; UCH37 DUB inh: 12; TDP2 inh: -9; LEDGF integ inh: 9; Alpha artifact: -10%

What do the screens show for `Cc1cccc2c(=O)c(C(=O)NCc3ccc(F)cc3)c[nH]c12`?
NSD2 inh: 57*; Casp6 inh: 0; UCH37 DUB inh: 0; TDP2 inh: -7; LEDGF integ inh: -5; Alpha artifact: -6%

How did COc1ccccc1CNC(=O)CCc1nc2ccccc2c(=O)[nH]1 do in these assays?
NSD2 inh: -3; UCH37 DUB inh: -1; TDP2 inh: 4; LEDGF integ inh: 1

Results for Cc1cccc(OCCCN2CCOCC2)c1C ?
NSD2 inh: -1; Casp6 inh: -3; UCH37 DUB inh: 3; TDP2 inh: 8; LEDGF integ inh: 2

How did CCNC(=S)NN=Cc1cccs1 do in these assays?
UCH37 DUB inh: 9

What do the screens show for `Cc1ncc(CO)c(C=NNC(=S)Nc2ccc(C(C)C)cc2)c1O`?
UCH37 DUB inh: -43

What do the screens show for `COc1cc2c(cc1OC)C1=C(C#N)CCC(=NS(=O)(=O)c3cccc(Cl)c3)N1CC2`?
UCH37 DUB inh: 1

Results for COc1ccc(N=c2scc(C)n2CCCN2CCCC2=O)cc1 ?
NSD2 inh: 151*; Casp6 inh: 0; UCH37 DUB inh: 3; TDP2 inh: -4; LEDGF integ inh: -5; Alpha artifact: 2%

How did CC(C)(C)C(=O)NC1CC2CCCC(C1)N2C(=O)Nc1ccc(Cl)cc1 (configuration not stated) do in these assays?
NSD2 inh: 56*; Casp6 inh: -5; UCH37 DUB inh: 5; TDP2 inh: 14; LEDGF integ inh: -2; Alpha artifact: 5%

How did O=C(Nc1ccc(Cl)cc1)N1CCSC1=NCc1ccccc1 do in these assays?
NSD2 inh: 0; Casp6 inh: -3; UCH37 DUB inh: 6; TDP2 inh: 2; LEDGF integ inh: -4

How did CCCCn1c(NS(=O)(=O)c2ccc(C)cc2)c(S(=O)(=O)c2ccccc2)c2nc3ccccc3nc21 do in these assays?
NSD2 inh: 127*; Casp6 inh: -3; UCH37 DUB inh: -197; TDP2 inh: 58*; LEDGF integ inh: 12; Alpha artifact: -1%

How did COc1ccc(/C=C2/C(=O)N(c3c(F)c(F)c(F)c(F)c3F)N=C2C)cc1 do in these assays?
NSD2 inh: 58*; Casp6 inh: 6; UCH37 DUB inh: 1; TDP2 inh: 23; LEDGF integ inh: -1; Alpha artifact: 2%

How did O=C(NNC(=O)c1ccc(NC(=O)C2CC2)cc1)c1ccc(F)cc1 do in these assays?
NSD2 inh: 52*; Casp6 inh: 0; UCH37 DUB inh: 1; TDP2 inh: -3; LEDGF integ inh: -7; Alpha artifact: -5%

How did COc1ccc(Cc2nnc(NC(=O)C3CC(=O)N(c4ccc(OC)cc4)C3)s2)cc1 (configuration not stated) do in these assays?
NSD2 inh: 73*; Casp6 inh: 6; UCH37 DUB inh: -1; TDP2 inh: -3; LEDGF integ inh: -5; Alpha artifact: -2%

Results for CNc1ccccc1 ?
Casp6 inh: 0; UCH37 DUB inh: -3; TDP2 inh: -2; LEDGF integ inh: -3

How did CC1=CS(=O)(=O)CC1Sc1ncn[nH]1 (configuration not stated) do in these assays?
NSD2 inh: 144*; UCH37 DUB inh: 2; TDP2 inh: 3; LEDGF integ inh: 2; Alpha artifact: -5%

How did Cc1ccc(NC(=O)CC2=NC(=O)C(CC(=O)Nc3ccccc3F)S2)cc1 (configuration not stated) do in these assays?
NSD2 inh: 71*; Casp6 inh: 2; UCH37 DUB inh: -21; TDP2 inh: 5; LEDGF integ inh: -1; Alpha artifact: 0%

How did NC(=O)c1cc2ccccc2oc1=NNC(=O)c1cccs1 do in these assays?
UCH37 DUB inh: 7

How did NC(=NCc1ccc2c(c1)OCO2)NC(=O)c1ccccc1 do in these assays?
NSD2 inh: 88*; Casp6 inh: 7; UCH37 DUB inh: 24*; TDP2 inh: 13; LEDGF integ inh: -6; Alpha artifact: 0%

How did CCOc1cccc(-c2c(C(=O)NN=Cc3ccc(Br)cc3)nnn2-c2nonc2N)c1 do in these assays?
UCH37 DUB inh: 7

How did COc1ccc(-c2cc(C(=O)N3CCc4ccccc4C3)no2)cc1 do in these assays?
NSD2 inh: 1; Casp6 inh: 3; UCH37 DUB inh: 3; TDP2 inh: 1; LEDGF integ inh: -4

What do the screens show for `O=C(/C=C/c1ccco1)NCC(=O)NN=Cc1ccccc1[N+](=O)[O-]`?
UCH37 DUB inh: 6

Results for CCCc1cc(=O)n2[nH]c(-c3ccco3)nc2n1 ?
NSD2 inh: 1; Casp6 inh: 3; UCH37 DUB inh: 5; TDP2 inh: 7; LEDGF integ inh: 0

What do the screens show for `CCc1ccc(N2CC(C(=O)NN=Cc3ccccc3OC)CC2=O)cc1` (configuration not stated)?
UCH37 DUB inh: 1

Results for O=C(CSc1nc(SCC(=O)NCc2ccccc2)n(-c2ccccc2)n1)NCc1ccccc1 ?
NSD2 inh: 81*; Casp6 inh: 5; UCH37 DUB inh: 2; TDP2 inh: 8; LEDGF integ inh: 1; Alpha artifact: -2%

How did C=CCn1c(SCC(=O)N2CCN(c3ccccc3)CC2)nnc1-c1ccco1 do in these assays?
NSD2 inh: 84*; Casp6 inh: -2; UCH37 DUB inh: 4; TDP2 inh: 6; LEDGF integ inh: -1; Alpha artifact: -5%

Results for Nc1ccc(N=Nc2ccccc2O)c(N)c1 ?
NSD2 inh: 54*; Casp6 inh: 0; UCH37 DUB inh: 10; TDP2 inh: 4; LEDGF integ inh: -1; Alpha artifact: -16%

What do the screens show for `Cc1ccc(NS(=O)(=O)c2ccc(NN=Cc3ccncc3)c([N+](=O)[O-])c2)c(C)c1`?
UCH37 DUB inh: 7

How did COc1ccc(CCNC(=O)C2CCN(C(=O)c3ccccc3C)CC2)cc1 do in these assays?
NSD2 inh: 51*; Casp6 inh: 1; UCH37 DUB inh: 2; TDP2 inh: -6; LEDGF integ inh: 0; Alpha artifact: -2%

What do the screens show for `COC(=O)C=c1sc(=C(C#N)C(=O)NCc2ccco2)n(-c2ccc(C)cc2)c1=O`?
UCH37 DUB inh: 5

Compound activity as filed in PubChem BioAssay.
